Data reported in ChEMBL document CHEMBL1143019, “Hybrid molecules of estrone: new compounds with potential antibacterial, antifungal, and antiproliferative activities” (2007).

Legend:
[1] = tested on: Staphylococcus aureus; experiment: Antibacterial activity against Staphylococcus aureus SG 511 after 24 hrs by micro-broth dilution method; type: functional; conditions: SG 511, 24 h
Procedure, shortened: (§1)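 Microbroth dilution per NCCLS guidelines. Bacteria grown overnight at 37 °C in Mueller–Hinton broth. Compound solution serially diluted twofold in MHB, then wells inoculated to a final 5×10⁵ CFU/mL. Incubated 24 h at 37 °C. MIC (µg/mL) read on an automatic plate reader as the lowest dilution allowing no visible growth.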

[2] = tested on: Micrococcus luteus; experiment: Antibacterial activity against Micrococcus luteus ATCC 10240 after 24 hrs by microbroth dilution method; type: functional; conditions: ATCC 10240, 24 h; procedure, shortened: as §1
[3] = tested on: Aspergillus fumigatus; experiment: Antifungal activity against Aspergillus fumigatus 231 after 48 hrs; type: functional
Procedure, shortened: (§2)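 Modified NCCLS M27-A broth microdilution with clinical isolates subcultured on Sabouraud dextrose agar. Suspensions diluted 1:50 in RPMI 1640 to give a final inoculum of 0.5–2.5×10³ CFU/mL for yeasts or 0.5–5×10⁴ CFU/mL for molds. The RPMI had L-glutamine, no bicarbonate, and 0.165 M MOPS to pH 7.0. Twofold dilutions from 250 to 0.49. Plates held at 35 °C, humid, without agitation. MIC is the lowest concentration giving ≥80% inhibition versus drug-free control, read at 24 and 48 h.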

[4] = tested on: Trichosporon beigelii; experiment: Antifungal activity against Trichosporon beigelii 1188 after 24 hrs; type: functional; procedure, shortened: as §2
[5] = tested on: Enterococcus faecalis; experiment: Antibacterial activity against Enterococcus faecalis 1528 after 24 hrs by micro-broth dilution method; type: functional; procedure, shortened: as §1
[6] = tested on: Mycobacterium kansasii; experiment: Antimicrobial activity against Mycobacterium kansasii My 6509/96 after 14 days; type: functional; conditions: 336 h
Procedure, shortened: (§3)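 Run in Šula semisynthetic liquid medium containing bovine serum. Compounds added as DMSO solutions at final concentrations of […]. Each strain was also inoculated onto Löwenstein–Jensen medium to control inoculum sterility and growth.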

[7] = tested on: Mycolicibacterium vaccae; experiment: Antimicrobial activity against Mycobacterium vaccae 10670 after 24 hrs by micro-broth dilution method; type: functional; procedure, shortened: as §1
[8] = tested on: Mycobacterium kansasii; experiment: Antimicrobial activity against Mycobacterium kansasii My 6509/96 after 7 days; type: functional; conditions: 168 h; procedure, shortened: as §3
[9] = tested on: Staphylococcus aureus; experiment: Antibacterial activity against methicillin-resistant Staphylococcus aureus 994/93 after 24 hrs by micro-broth dilution method; type: functional
Procedure, shortened: (§4)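 Broth microdilution per NCCLS in Mueller–Hinton broth. Overnight cultures grown at 37 °C. Compound serially diluted twofold, then wells inoculated to a final 5×10⁵ CFU/mL. Plates held at 37 °C for 24 h. MIC (µg/mL) read on an automatic plate reader as the lowest dilution with no visible growth.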

[10] = tested on: Pichia kudriavzevii; experiment: Antifungal activity against Candida krusei E28 after 48 hrs; type: functional; procedure, shortened: as §2
[11] = tested on: Pichia kudriavzevii; experiment: Antifungal activity against Candida krusei E28 after 24 hrs; type: functional; procedure, shortened: as §2
[12] = tested on: Lichtheimia corymbifera; experiment: Antifungal activity against Absidia corymbifera 272 after 24 hrs; type: functional; procedure, shortened: as §2
[13] = tested on: Mycolicibacterium smegmatis; experiment: Antimicrobial activity against Mycobacterium smegmatis SG 987 after 24 hrs by micro-broth dilution method; type: functional; procedure, shortened: as §1
[14] = tested on: Mycobacterium kansasii; experiment: Antimicrobial activity against Mycobacterium kansasii My 235/80 after 21 days; type: functional; conditions: 504 h; procedure, shortened: as §3
[15] = tested on: Mycobacterium kansasii; experiment: Antimicrobial activity against Mycobacterium kansasii My 6509/96 after 21 days; type: functional; conditions: 504 h; procedure, shortened: as §3
[16] = tested on: Mycolicibacterium fortuitum; experiment: Antimicrobial activity against Mycobacterium fortuitum Borstel after 24 hrs by microbroth dilution method; type: functional; procedure, shortened: as §1
[17] = tested on: Mycobacterium avium; experiment: Antimicrobial activity against Mycobacterium avium My 330/88 after 14 days; type: functional; conditions: 336 h
[18] = tested on: Mycobacterium tuberculosis; experiment: Antimicrobial activity against Mycobacterium tuberculosis My 331/88 after 14 days; type: functional; conditions: 336 h
[19] = tested on: Mycobacterium kansasii; experiment: Antimicrobial activity against Mycobacterium kansasii My 235/80 after 14 days; type: functional; conditions: 336 h; procedure, shortened: as §3
[20] = tested on: Candida albicans; experiment: Antifungal activity against Candida albicans ATCC 44859 after 24 hrs; type: functional; conditions: ATCC 44859, 24 h; procedure, shortened: as §2
[21] = tested on: Candida albicans; experiment: Antifungal activity against Candida albicans ATCC 44859 after 48 hrs; type: functional; conditions: ATCC 44859, 48 h; procedure, shortened: as §2
[22] = tested on: Mycobacterium kansasii; experiment: Antimicrobial activity against Mycobacterium kansasii My 235/80 after 7 days; type: functional; conditions: 168 h; procedure, shortened: as §3
[23] = tested on: Nakaseomyces glabratus; experiment: Antifungal activity against Candida glabrata 20/I after 24 hrs; type: functional; procedure, shortened: as §2
[24] = tested on: Lichtheimia corymbifera; experiment: Antifungal activity against Absidia corymbifera 272 after 48 hrs; type: functional; procedure, shortened: as §2
[25] = tested on: Trichophyton benhamiae; experiment: Antifungal activity against Trichophyton mentagrophytes 445 after 120 hrs; type: functional, Arthroderma benhamiae
Procedure, shortened: (§5)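 Same modified M27-A microdilution with the mold inoculum of 0.5–5×10⁴ CFU/mL. Medium was RPMI 1640 with L-glutamine, no bicarbonate, and 0.165 M MOPS at pH 7.0. Twofold dilutions from 250 to 0.49. Incubated at 35 °C in a humid atmosphere.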

[26] = tested on: K562; experiment: Antiproliferative activity against human K562 cells after 72 hrs; type: functional; conditions: K562, 72 h
Procedure, shortened: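 About 10,000 suspension cells per well in RPMI 1640 with 10% heat-inactivated FBS and penicillin/streptomycin, without HEPES. Exposed to 10 concentrations for 72 h at 37 °C in humidified 5% CO₂. Wells diluted 1:50 in CASYTON and counted electronically, each result the mean of three successive counts. GI50 is where the concentration–response curve crosses 50% of control cell count.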

[27] = tested on: L929; experiment: Antiproliferative activity against mouse L929 cells after 72 hrs; type: functional; conditions: L929, 72 h
Procedure, shortened: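 About 10,000 adherent cells per well in RPMI 1640 with 10% heat-inactivated FBS and penicillin/streptomycin, without HEPES. Exposed to 10 concentrations for 72 h at 37 °C in humidified 5% CO₂. Monolayers fixed with glutaraldehyde, stained 15 min with 0.05% methylene blue, and eluted with 0.33 N HCl; OD read at 630 nm. GI50 derived from dose–response curves relative to control.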

[28] = tested on: Candida tropicalis; experiment: Antifungal activity against Candida tropicalis 156 after 24 hrs; type: functional; procedure, shortened: as §2
[29] = tested on: Trichosporon beigelii; experiment: Antifungal activity against Trichosporon beigelii 1188 after 48 hrs; type: functional; procedure, shortened: as §2
[30] = tested on: Staphylococcus aureus; experiment: Antibacterial activity against methicillin-resistant Staphylococcus aureus 134/94 after 24 hrs by microbroth dilution method; type: functional; procedure, shortened: as §4
[31] = tested on: Nakaseomyces glabratus; experiment: Antifungal activity against Candida glabrata 20/I after 48 hrs; type: functional; procedure, shortened: as §2
[32] = tested on: Mycobacterium tuberculosis; experiment: Antimicrobial activity against Mycobacterium tuberculosis My 331/88 after 21 days; type: functional; conditions: 504 h
[33] = tested on: Mycobacterium avium; experiment: Antimicrobial activity against Mycobacterium avium My 330/88 after 21 days; type: functional; conditions: 504 h
[34] = tested on: Candida tropicalis; experiment: Antifungal activity against Candida tropicalis 156 after 48 hrs; type: functional; procedure, shortened: as §2
[35] = tested on: HeLa; experiment: Cytotoxicity against human HeLa cells after 72 hrs; type: functional; conditions: for CC50: Homo sapiens, HeLa, 72 h
Procedure, shortened: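 About 10,000 cells per well in RPMI 1640 were preincubated 48 h without compound. The 10 test concentrations were then applied onto the monolayers and incubated 72 h at 37 °C in humidified 5% CO₂. Monolayers fixed with glutaraldehyde, stained with 0.05% methylene blue, and eluted with 0.33 N HCl; optical density measured at 630 nm.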

[36] = tested on: Trichophyton benhamiae; experiment: Antifungal activity against Trichophyton mentagrophytes 445 after 72 hrs; type: functional, Arthroderma benhamiae; procedure, shortened: as §5
[37] = tested on: Mycolicibacterium aurum; experiment: Antimicrobial activity against Mycobacterium aurum SB 66 after 24 hrs by micro-broth dilution method; type: functional; procedure, shortened: as §1
[38] = tested on: Aspergillus fumigatus; experiment: Antifungal activity against Aspergillus fumigatus 231 after 24 hrs; type: functional; procedure, shortened: as §2

| SMILES | MIC [1] [µg/mL] | MIC [2] [µg/mL] | MIC [3] [µM] | MIC [4] [µM] | MIC [5] [µg/mL] | MIC [6] [µM] | MIC [7] [µg/mL] | MIC [8] [µM] | MIC [9] [µg/mL] | MIC [10] [µM] | MIC [11] [µM] | MIC [12] [µM] | MIC [13] [µg/mL] | MIC [14] [µM] | MIC [15] [µM] | MIC [16] [µg/mL] | MIC [17] [µM] | MIC [18] [µM] | MIC [19] [µM] | MIC [20] [µM] | also measured |
| --- | --- | --- | --- | --- | --- | --- | --- | --- | --- | --- | --- | --- | --- | --- | --- | --- | --- | --- | --- | --- | --- |
| C[C@]12CC[C@@H]3c4ccc(OCCCCCCC[n+]5ccc(SCc6ccccc6)cc5)cc4CC[C@H]3[C@@H]1CCC2=O.[Br-] | 3.12 | 0.4 | 31 | 3.9 | 6.25 | 8 | 1.56 | 8 | 3.12 | 7.8 | 7.8 | 31 | 1.56 | 8 | 16 | 6.25 | 2 | 4 | 8 | 3.9 | MIC [21]: 3.9 µM; MIC [22]: 8 µM; MIC [23]: 15.6 µM; MIC [24]: 31 µM; MIC [25]: 7.8 µM; GI50 [26]: 2.3 µg/mL; GI50 [27]: 4 µg/mL; MIC [28]: 15.6 µM; MIC [29]: 7.8 µM; MIC [30]: 3.12 µg/mL; MIC [31]: 15.6 µM; MIC [32]: 8 µM; MIC [33]: 2 µM; MIC [34]: 15.6 µM; CC10 [35]: 1.2 µg/mL; CC50 [35]: 3.1 µg/mL; MIC [36]: 7.8 µM; MIC [37]: 3.12 µg/mL; MIC [38]: 15.6 µM |
| C[C@]12CC[C@@H]3c4ccc(OCCCCCCC[n+]5ccccc5)cc4CC[C@H]3[C@@H]1CCC2=O.[Br-] | 3.12 | 0.8 | 62.5 | 3.9 | 12.5 | 32 | 3.12 | 16 | 6.25 | 31.3 | 15.6 | > 250 | 3.12 | 32 | 32 | 6.25 | 32 | 16 | 32 | 3.9 | MIC [21]: 3.9 µM; MIC [22]: 16 µM; MIC [23]: 7.8 µM; MIC [24]: > 250 µM; MIC [25]: 62.5 µM; GI50 [26]: 5.3 µg/mL; GI50 [27]: 16.7 µg/mL; MIC [28]: 15.6 µM; MIC [29]: 7.8 µM; MIC [30]: 25 µg/mL; MIC [31]: 15.6 µM; MIC [32]: 32 µM; MIC [33]: 32 µM; MIC [34]: 15.6 µM; CC10 [35]: 5.1 µg/mL; CC50 [35]: 17.5 µg/mL; MIC [36]: 31.3 µM; MIC [37]: 6.25 µg/mL; MIC [38]: 3.9 µM |
